Test results published in ChEMBL document CHEMBL1158102, “Biologically active triterpenoid saponins from Acanthopanax senticosus” (J Nat Prod, 2006).
Activity calls are given as the source filed them. The calls are words filed in the database; no cut-off is given here.

Molecular target: T1, Pancreatic triacylglycerol lipase (Homo sapiens) (UniProt P16233)
T1 sequence (whole entry): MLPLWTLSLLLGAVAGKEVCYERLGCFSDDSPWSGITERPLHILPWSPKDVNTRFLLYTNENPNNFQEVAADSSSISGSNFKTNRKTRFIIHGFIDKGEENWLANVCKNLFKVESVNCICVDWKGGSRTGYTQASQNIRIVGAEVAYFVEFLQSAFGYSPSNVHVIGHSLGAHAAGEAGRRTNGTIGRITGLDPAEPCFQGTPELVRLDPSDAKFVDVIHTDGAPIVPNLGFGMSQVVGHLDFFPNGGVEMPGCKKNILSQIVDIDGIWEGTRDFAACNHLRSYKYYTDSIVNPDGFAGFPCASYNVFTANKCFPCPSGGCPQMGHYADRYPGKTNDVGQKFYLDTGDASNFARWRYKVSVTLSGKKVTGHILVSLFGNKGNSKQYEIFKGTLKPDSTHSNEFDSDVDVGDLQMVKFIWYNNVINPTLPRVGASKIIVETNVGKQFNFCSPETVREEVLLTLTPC
Assay: Inhibition of pancreatic lipase assessed as umoles of oleic acic released per millimiter of triolein per hour at 1 mg/mL
How it was run: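 Lipase activity measured as rate of oleic acid release from triolein. Substrate: sonicated triolein, phosphatidylcholine and taurocholic acid in 0.1 M TES buffer pH 7.0 with 0.1 M NaCl. Incubated with pancreatic lipase (10 units) and sample for 30 min at 37 °C. Free fatty acids extracted, converted to copper salts, reacted with bathocuproine, absorbance read at 480 nm. Means ± SEM of three experiments.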

Row | inhibition | Activity | SMILES
1 | 33% |  | C[C@@H]1O[C@@H](O[C@H]2[C@H](O[C@H]3CC[C@]4(C)[C@H]5CC=C6[C@@H]7C[C@](C)(CO)CC[C@]7(C(=O)O)CC[C@@]6(C)[C@@H]5CC[C@H]4C3(C)C)OC[C@H](O)[C@@H]2O)[C@H](O)[C@H](O)[C@H]1O
2 |  | inactive | CC(=O)OC[C@H]1O[C@@H](OC[C@H]2O[C@@H](OC(=O)[C@]34CCC(C)(C)C[C@H]3C3=CC[C@H]5[C@@H](CC[C@H]6C(C)(C)[C@@H](O[C@@H]7OC[C@H](O)[C@H](O)[C@H]7O[C@@H]7O[C@@H](C)[C@H](O)[C@@H](O)[C@H]7O)CC[C@]56C)[C@]3(C)CC4)[C@H](O)[C@@H](O)[C@@H]2O)[C@H](O)[C@@H](O)[C@@H]1O[C@@H]1O[C@@H](C)[C@H](O)[C@@H](O)[C@H]1O
3 |  | inactive | C[C@@H]1O[C@@H](O[C@H]2[C@H](O[C@H]3CC[C@]4(C)[C@H]5CC=C6[C@@H]7CC(C)(C)CC[C@]7(C(=O)O[C@@H]7O[C@H](CO[C@@H]8O[C@H](CO)[C@@H](O[C@@H]9O[C@@H](C)[C@H](O)[C@@H](O)[C@H]9O)[C@H](O)[C@H]8O)[C@@H](O)[C@H](O)[C@H]7O)CC[C@@]6(C)[C@]5(C)CC[C@H]4C3(C)C)OC[C@H](O)[C@@H]2O)[C@H](O)[C@H](O)[C@H]1O
4 | -46.7% |  | C=C1CC[C@]2(C(=O)O[C@@H]3O[C@H](CO[C@@H]4O[C@H](COC(C)=O)[C@@H](O[C@@H]5O[C@@H](C)[C@H](O)[C@@H](O)[C@H]5O)[C@H](O)[C@H]4O)[C@@H](O)[C@H](O)[C@H]3O)CC[C@]3(C)C(=CC[C@H]4[C@H]3CC[C@H]3C(C)(C)[C@@H](O[C@@H]5OC[C@H](O)[C@H](O)[C@H]5O)CC[C@]43C)[C@@H]2C1
5 |  | inactive | C=C1CC[C@]2(C(=O)O[C@@H]3O[C@H](CO[C@@H]4O[C@H](CO)[C@@H](O[C@@H]5O[C@@H](C)[C@H](O)[C@@H](O)[C@H]5O)[C@H](O)[C@H]4O)[C@@H](O)[C@H](O)[C@H]3O)CC[C@]3(C)C(=CC[C@H]4[C@H]3CC[C@H]3C(C)(C)[C@@H](O[C@@H]5OC[C@H](O)[C@H](O)[C@H]5O[C@@H]5O[C@@H](C)[C@H](O)[C@@H](O)[C@H]5O)CC[C@]43C)[C@@H]2C1
6 | 44.6% |  | C=C(C)[C@@H]1CC[C@]2(C(=O)O[C@@H]3O[C@H](CO[C@@H]4O[C@H](CO)[C@@H](O[C@@H]5O[C@@H](C)[C@H](O)[C@@H](O)[C@H]5O)[C@H](O)[C@H]4O)[C@@H](O)[C@H](O)[C@H]3O)CC[C@]3(C)[C@H](CC[C@@H]4[C@@](C)(CCC(=O)O)[C@H](C(=C)C)CC[C@]43C)[C@@H]12
7 |  | inactive | CC(=O)OC[C@H]1O[C@@H](OC[C@H]2O[C@@H](OC(=O)[C@]34CCC(C)(C)C[C@H]3C3=CC[C@H]5[C@@H](CC[C@H]6C(C)(C)[C@@H](O[C@@H]7OC[C@H](O)[C@H](O)[C@H]7O[C@@H]7O[C@H](CO)[C@@H](O)[C@H](O)[C@H]7O)CC[C@]56C)[C@]3(C)CC4)[C@H](O)[C@@H](O)[C@@H]2O)[C@H](O)[C@@H](O)[C@@H]1O[C@@H]1O[C@@H](C)[C@H](O)[C@@H](O)[C@H]1O
8 |  | inactive | C=C1CC[C@]2(C(=O)O[C@@H]3O[C@H](CO[C@@H]4O[C@H](CO)[C@@H](O[C@@H]5O[C@@H](C)[C@H](O)[C@@H](O)[C@H]5O)[C@H](O)[C@H]4O)[C@@H](O)[C@H](O)[C@H]3O)CC[C@]3(C)C(=CC[C@H]4[C@H]3CC[C@H]3C(C)(C)[C@@H](O[C@@H]5OC[C@H](O)[C@H](O)[C@H]5O[C@@H]5O[C@H](CO)[C@@H](O)[C@H](O)[C@H]5O)CC[C@]43C)[C@@H]2C1
9 | -80.5% |  | C=C1CC[C@]2(C(=O)O[C@@H]3O[C@H](CO[C@@H]4O[C@H](COC(C)=O)[C@@H](O[C@@H]5O[C@@H](C)[C@H](O)[C@@H](O)[C@H]5O)[C@H](O)[C@H]4O)[C@@H](O)[C@H](O)[C@H]3O)CC[C@]3(C)C(=CC[C@H]4[C@H]3CC[C@H]3C(C)(C)[C@@H](O[C@@H]5OC[C@H](O)[C@H](O)[C@H]5O[C@@H]5O[C@@H](C)[C@H](O)[C@@H](O)[C@H]5O)CC[C@]43C)[C@@H]2C1
10 | 38.3% |  | C[C@@H]1O[C@@H](O[C@H]2[C@H](O[C@H]3CC[C@]4(C)[C@H]5CC=C6[C@@H]7CC(C)(C)CC[C@]7(C(=O)O[C@@H]7O[C@H](CO[C@@H]8O[C@H](CO)[C@@H](O[C@@H]9O[C@@H](C)[C@H](O)[C@@H](O)[C@H]9O)[C@H](O)[C@H]8O)[C@@H](O)[C@H](O)[C@H]7O)[C@H](O)C[C@@]6(C)[C@@H]5CC[C@H]4C3(C)C)OC[C@H](O)[C@@H]2O)[C@H](O)[C@H](O)[C@H]1O
11 | 46.5% |  | C=C1CC[C@]2(C(=O)O[C@@H]3O[C@H](CO[C@@H]4O[C@H](CO)[C@@H](O[C@@H]5O[C@@H](C)[C@H](O)[C@@H](O)[C@H]5O)[C@H](O)[C@H]4O)[C@@H](O)[C@H](O)[C@H]3O)CC[C@]3(C)C(=CC[C@H]4[C@H]3CC[C@H]3C(C)(C)[C@@H](O[C@@H]5OC[C@H](O)[C@H](O)[C@H]5O)CC[C@]43C)[C@@H]2C1
12 |  | inactive | C[C@@H]1O[C@@H](O[C@H]2[C@H](O)[C@@H](O)[C@H](OC[C@H]3O[C@@H](OC(=O)[C@]45CCC(C)(C)C[C@H]4C4=CC[C@@H]6[C@@]7(C)CC[C@H](O[C@@H]8OC[C@H](O)[C@H](O)[C@H]8O)C(C)(C)[C@@H]7CC[C@@]6(C)[C@]4(C)CC5)[C@H](O)[C@@H](O)[C@@H]3O)O[C@@H]2CO)[C@H](O)[C@H](O)[C@H]1O
13 |  | inactive | C=C1CC[C@]2(C(=O)O[C@@H]3O[C@H](CO[C@@H]4O[C@H](COC(C)=O)[C@@H](O[C@@H]5O[C@@H](C)[C@H](O)[C@@H](O)[C@H]5O)[C@H](O)[C@H]4O)[C@@H](O)[C@H](O)[C@H]3O)CC[C@]3(C)C(=CC[C@H]4[C@H]3CC[C@H]3C(C)(C)[C@@H](O[C@@H]5OC[C@H](O)[C@H](O)[C@H]5O[C@@H]5O[C@H](CO)[C@@H](O)[C@H](O)[C@H]5O)CC[C@]43C)[C@@H]2C1
14 | 44.9% |  | C[C@@H]1O[C@@H](O[C@H]2[C@H](O[C@H]3CC[C@]4(C)[C@H]5CC=C6[C@@H]7C[C@](C)(C(=O)O)CC[C@]7(C(=O)O)CC[C@@]6(C)[C@@H]5CC[C@H]4C3(C)C)OC[C@H](O)[C@@H]2O)[C@H](O)[C@H](O)[C@H]1O

Row | SMILES | inhibition | Activity
15 | C=C(C)[C@@H]1CC[C@]2(C(=O)O[C@@H]3O[C@H](CO[C@@H]4O[C@H](CO)[C@@H](O[C@@H]5O[C@@H](C)[C@H](O)[C@@H](O)[C@H]5O)[C@H](O)[C@H]4O)[C@@H](O)[C@H](O)[C@H]3O)CC[C@]3(C)[C@H](C[C@H]4OC(=O)C[C@@H](O)[C@]5(C)[C@@H]4[C@@]3(C)CC[C@H]5C(=C)C)[C@@H]12 | 56.1% | 
